# Measurements pooled from the literature.
# Lines come from different studies, so protocols differ.
SMILES,assay,test system,setting,measurement,value
CC(=O)N[C@@H](CC(N)=O)C(=O)N[C@@H](CCCNC(=N)N)C(=O)N[C@@H](CC(C)C)C(=O)N[C@H]1CSSC[C@@H](C(=O)N[C@H](C(N)=O)[C@@H](C)O)NC(=O)[C@H](CCCNC(=N)N)NC(=O)[C@H](Cc2c[nH]cn2)NC(=O)[C@H](Cc2cccc3ccccc23)NC(=O)CNC(=O)[C@H](Cc2c[nH]c3ccccc23)NC(=O)[C@H](CC(=O)O)NC(=O)[C@H](CCC(N)=O)NC(=O)[C@H](Cc2c[nH]c3ccccc23)NC(=O)[C@H](C(C)C)NC1=O,,PBS,pH 7.4,solubility,340 µg/mL
COc1ccc(C2=Nn3c(nnc3-c3cc(-c4ccc(Cl)cc4)n[nH]3)SC2C)cc1 (centres unmarked),general toxicity,mouse,"intravenous, 4 mg/kg, single dose",MTD,4 mg/kg
C[C@H](N)Cn1ncc2ccc3c(c21)CCCO3,potentiometric,water,,pKa,8.45
C=C(CC)C(=O)c1ccc(OCC(=O)O)c(Cl)c1Cl,general toxicity,mouse,intraperitoneal,MTD,30 mg/kg
N=c1c2c(-c3ccccc3)c(-c3ccccc3)n(Cc3ccccc3)c2ncn1[C@H]1CC[C@H](O)CC1,,"male beagle dog, plasma","oral, 1 mg/kg, single dose",Tmax,~15 h
CCCC(CCC)NC(=O)c1ccc2c(c1)OCO2,general toxicity,Swiss mouse,intraperitoneal,MTD,700 mg/kg
COc1ccnc(C(=O)N[C@H]2COC(=O)[C@H](Cc3ccccc3)[C@@H](OC(=O)C(C)C)[C@H](C)OC2=O)c1OCOC(=O)C(C)C,,,,pKa,2.4
Nc1ncc(-c2nc(N3CCOCC3)nc(N3CCOCC3)n2)c(C(F)F)n1,shake flask,FeSSIF,24 h,thermodynamic solubility,13.9 µM
CCCCCCCCCCCC(=O)OC[C@@H](COP(=O)(O)OCCNC(=O)c1ccc(Cn2c(=O)[nH]c3c(N)nc(OCCOC)nc32)cc1)OC(=O)CCCCCCCCCCC,general toxicity,mouse,intravenous,MTD,150 mg/kg
Cc1cc(C)nc(Nc2ncc(C(=O)NCCc3c(C)[nH]c4ccccc34)cn2)c1,,,,pKa,5.8
CC[C@H](C)[C@H](NC(=O)[C@H](CO)NC(=O)[C@H](CCCNC(=N)N)NC(C)=O)C(=O)N[C@H]1CSSC[C@@H](C(=O)N[C@H](C(N)=O)[C@@H](C)O)NC(=O)[C@H](CCCNC(=N)N)NC(=O)[C@H](Cc2c[nH]cn2)NC(=O)[C@H](C)NC(=O)CNC(=O)[C@H](Cc2c[nH]c3ccccc23)NC(=O)[C@H](CC(=O)O)NC(=O)[C@H](CCC(N)=O)NC(=O)[C@H](Cc2cccc3ccccc23)NC(=O)[C@H](C(C)C)NC1=O,,PBS,pH 7.4,solubility,2110 µg/mL
CC(C)(C)c1cc(NC(=O)Nc2ccc(Oc3ccnc4[nH]c(=O)cnc34)cc2F)n(-c2ccccc2)n1,general toxicity,CD-1 mouse,"oral, single dose",MTD,40 mg/kg
CC(=O)N[C@@H](CC(N)=O)C(=O)N[C@@H](CC(N)=O)C(=O)N[C@@H](CC(C)C)C(=O)N[C@H]1CSSC[C@@H](C(=O)N[C@H](C(N)=O)[C@@H](C)O)NC(=O)[C@H](CCCNC(=N)N)NC(=O)[C@H](Cc2c[nH]cn2)NC(=O)[C@H](Cc2cccc3ccccc23)NC(=O)CNC(=O)[C@H](Cc2c[nH]c3ccccc23)NC(=O)[C@H](CC(=O)O)NC(=O)[C@H](CCC(N)=O)NC(=O)[C@H](Cc2cccc3ccccc23)NC(=O)[C@H](C(C)C)NC1=O,,PBS,pH 7.4,solubility,270 µg/mL
Cc1ncc(C)n2nc(/C=C/c3nc(N4CCCC4)cc(N4CCOCC4)n3)nc12,,"male beagle dog, plasma","oral, 0.3 mg/kg",Tmax,1.2 h
